From ChEMBL document CHEMBL1122812, “Novel amino-substituted 3-quinolinecarboxylic acid antibacterial agents: synthesis and structure-activity relationships” (1984) come the findings set out here.

In general, MIC refers to the lowest concentration found to suppress growth. Higher therefore signals a need for much substance.

≈ marks a conversion by molar mass, not a printed value.

Holding throughout (type): functional
Assay [1] in a line: Antibacterial activity in mice after intraperitoneal administration with 0.5 mL of Escherichia coli Vogel inoculum. Conditions: sc. The gist of the method: (§1)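 Female ICR mice (18-20 g) infected intraperitoneally with 0.5 mL of E. coli Vogel (grown in brain heart infusion broth, suspended in saline) at 1.9×10^7 cells/mL. Compound as free acid dissolved in dilute NaOH and diluted with water, given once (0.5 mL) sc or po at 0.5 h postinfection. Groups of 10 mice at four or five dose levels, with nonmedicated controls. Deaths recorded daily for 7 days; PD50 by probit analysis.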

In the next assay the test system is Escherichia coli. As to the kind of experiment: In vitro minimum inhibitory concentration against growth of Escherichia coli Vogel. The gist of the method: (§2)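 Tube serial dilution. Cultures grown overnight at 37 °C in tryptose phosphate broth or brain heart infusion broth. Compound stock of 1000 μg/mL (as free acid) made in minimal 0.5 N NaOH, then diluted in distilled water. Dilutions were mixed 1:1 with culture to a final 1×10^5 cells/mL and incubated 18–20 h at 37 °C. MIC = lowest concentration with no visible growth.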

The next assay relates to Klebsiella pneumoniae. The assay can be described thus: In vitro minimum inhibitory concentration against growth of Klebsiella pneumoniae strain 39645. The gist of the method: (§3)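 Tube serial dilution. Stocks at 1000 μg/mL (free acid) were made in minimal 0.5 N NaOH and diluted in distilled water. Cultures were grown overnight at 37 °C in tryptose phosphate or brain heart infusion broth. Final inoculum was 1×10^5 cells/mL, incubated 18–20 h at 37 °C. MIC was the lowest concentration preventing visible growth.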

For another assay, the system named is Mus musculus. The assay can be described thus: Compound was evaluated for antibacterial activity in mice after peroral administration with 0.5 mL of Escherichia coli Vogel inoculum. As to conditions: po, read-out: PD50. The gist of the method: as §1
The next assay relates to Pseudomonas aeruginosa. The assay can be described thus: In vitro minimum inhibitory concentration against growth of Pseudomonas aeruginosa MGH-2. The gist of the method: as §2
In a further assay the test system is Staphylococcus aureus. The assay can be described thus: In vitro minimum inhibitory concentration against growth of Staphylococcus aureus Smith. The gist of the method: as §3

Consider `CNn1cc(C(=O)O)c(=O)c2cc(F)c(N3CCCC(O)C3)cc21` (configuration not stated), for which, in assay [1], the PD50 was 41 mg/kg.

Consider `C=CCNn1cc(C(=O)O)c(=O)c2cc(F)c(N3CCN(C)CC3)cc21`, for which, in the assay on Escherichia coli, the MIC came to 1 µg/mL (≈ 2.77 µM). In assay [1], the PD50 is 19 mg/kg.

Regarding `CCn1cc(C(=O)O)c(=O)c2cc(F)c(N3CCNCC3)cc21` [NORFLOXACIN], the MIC against Klebsiella pneumoniae stood at 0.5 µg/mL (≈ 1.57 µM); in the assay with Escherichia coli, 0.5 µg/mL (≈ 1.57 µM); in the assay on Pseudomonas aeruginosa, 1 µg/mL (≈ 3.13 µM); against Staphylococcus aureus it was 1.95 µg/mL (≈ 6.11 µM). For the same molecule, in the assay on Mus musculus, the ED50 stood at 5.9 mg/kg. The same molecule showed a PD50 in assay [1] of 0.3 mg/kg.

`CNn1cc(C(=O)O)c(=O)c2cc(F)c(N3CCOCC3)cc21` showed an MIC in the assay with Escherichia coli of 0.5 µg/mL (≈ 1.56 µM). Moreover, in assay [1], the PD50 turned out to be 16.6 mg/kg.

In the case of `CCN1CCN(c2cc3c(cc2F)c(=O)c(C(=O)O)cn3NC)CC1`, it took 0.5 µg/mL (≈ 1.44 µM) to inhibit growth in the assay with Escherichia coli (MIC).

In the case of `CCCN1CCN(c2cc3c(cc2F)c(=O)c(C(=O)O)cn3NC)CC1`, in the assay on Escherichia coli, it took 0.25 µg/mL (≈ 0.69 µM) to inhibit growth (MIC). Besides, the PD50 in assay [1] is 14.2 mg/kg.

Take `CNn1cc(C(=O)O)c(=O)c2cc(F)c(N3CCCC3)cc21`: the MIC against Escherichia coli came out at 1 µg/mL (≈ 3.28 µM).

`CNn1cc(C(=O)O)c(=O)c2cc(F)c(N3CCC(O)C3)cc21` (configuration not stated) showed a minimum inhibitory concentration (MIC) against Escherichia coli of 1 µg/mL (≈ 3.11 µM).

In the assay with Escherichia coli, `CCCNn1cc(C(=O)O)c(=O)c2cc(F)c(N3CCN(C)CC3)cc21` had an MIC of 1.95 µg/mL (≈ 5.38 µM). Further, the PD50 in assay [1] turned out to be 33 mg/kg.

With `CNn1cc(C(=O)O)c(=O)c2cc(F)c(N3CCNCC3)cc21`, the MIC against Klebsiella pneumoniae amounted to 1 µg/mL (≈ 3.12 µM); in the assay on Escherichia coli, 1 µg/mL (≈ 3.12 µM); in the assay with Pseudomonas aeruginosa, 1 µg/mL (≈ 3.12 µM); in the assay on Staphylococcus aureus it was 1.95 µg/mL (≈ 6.09 µM). Further, the ED50 in the assay with Mus musculus stood at 6.4 mg/kg. Further, the PD50 in assay [1] was found to be 0.3 mg/kg.

For the molecule `CN1CCN(c2cc3c(cc2F)c(=O)c(C(=O)O)cn3N(C)C)CC1`, the MIC against Escherichia coli is 0.5 µg/mL (≈ 1.44 µM). Besides, the PD50 in assay [1] came out at 1.6 mg/kg.

In the case of `CCn1cc(C(=O)O)c(=O)c2cc(F)c(N3CCN(C)CC3)cc21` [PEFLOXACIN], the minimal inhibitory concentration (MIC) in the assay with Klebsiella pneumoniae was found to be 0.5 µg/mL (≈ 1.5 µM); with Escherichia coli it was 0.25 µg/mL (≈ 0.75 µM); against Pseudomonas aeruginosa it was 1 µg/mL (≈ 3 µM); against Staphylococcus aureus it was 1 µg/mL (≈ 3 µM). Besides, the ED50 in the assay with Mus musculus was 1.1 mg/kg. Further, the PD50 in assay [1] came out at 0.5 mg/kg.

In the assay with Escherichia coli, `CNn1cc(C(=O)O)c(=O)c2cc(F)c(N3CCSCC3)cc21` returned an MIC of 0.5 µg/mL (≈ 1.48 µM).

Turning to `CNn1cc(C(=O)O)c(=O)c2cc(F)c(N3CCN(C(C)=O)CC3)cc21`, the MIC in the assay with Escherichia coli was 15.6 µg/mL (≈ 43.1 µM). Moreover, the PD50 in assay [1] was found to be 109 mg/kg.

`CNn1cc(C(=O)O)c(=O)c2cc(F)c(N3CCCN(C)CC3)cc21.Cl` registered a minimum inhibitory concentration (MIC) with Escherichia coli of 1.95 µg/mL. The molecule also came in with a PD50 in assay [1] of 5.5 mg/kg.

In the assay with Escherichia coli, `CCOC(=O)c1cn(NC)c2cc(N3CCN(C)CC3)c(F)cc2c1=O.CS(=O)(=O)O` showed an MIC of 62.5 µg/mL.

Molecule `CNn1cc(C(=O)O)c(=O)c2cc(F)c(N3CCN(C(C)C)CC3)cc21` showed an MIC in the assay on Escherichia coli of 0.5 µg/mL (≈ 1.38 µM). This molecule came in with a PD50 in assay [1] of 1.5 mg/kg.

For `CNn1cc(C(=O)O)c(=O)c2cc(F)c(N3CCCNCC3)cc21.Cl`, in assay [1], the PD50 turned out to be 2.8 mg/kg.

The molecule `CNn1cc(C(=O)O)c(=O)c2cc(F)c(N3CC[N+](C)([O-])CC3)cc21` registered an MIC in the assay with Escherichia coli of 15.6 µg/mL (≈ 44.5 µM). In assay [1], this molecule gave a PD50 of 9.4 mg/kg.

Take `CNn1cc(C(=O)O)c(=O)c2cc(F)c(N3CCC(O)CC3)cc21`: 1.95 µg/mL (≈ 5.82 µM) was the least that counted as inhibitory in the assay on Escherichia coli (MIC).

For the molecule `CNn1cc(C(=O)O)c(=O)c2cc(F)c(N3CCN(C)CC3)cc21` [AMIFLOXACIN], the MIC is 0.25 µg/mL (≈ 0.748 µM) against Klebsiella pneumoniae, 0.25 µg/mL (≈ 0.748 µM) in the assay with Escherichia coli, 1 µg/mL (≈ 2.99 µM) against Pseudomonas aeruginosa and 1 µg/mL (≈ 2.99 µM) against Staphylococcus aureus. Also, the ED50 in the assay with Mus musculus amounted to 1 mg/kg.

`CCNn1cc(C(=O)O)c(=O)c2cc(F)c(N3CCN(C)CC3)cc21` came in with an MIC against Escherichia coli of 0.5 µg/mL (≈ 1.44 µM).

In the assay with Escherichia coli, `CN1CCN(c2cc3c(cc2F)c(=O)c(C(=O)O)cn3N)CC1` registered an MIC of 1.95 µg/mL (≈ 6.09 µM). This molecule also had a PD50 in assay [1] of 2.9 mg/kg.
